From ChEMBL document CHEMBL1127542, “Inhibitors of acyl-CoA:cholesterol O-acyl transferase (ACAT) as hypocholesterolemic agents. 8. Incorporation of amide or amine functionalities into a series of disubstituted ureas and carbamates. Effects on ACAT inhibition in vitro and efficacy in vivo” (J Med Chem, 1994)

What was measured:
[1] = target: Sterol O-acyltransferase 1 (Oryctolagus cuniculus); assay: In vitro inhibition of rabbit intestinal acyl coenzyme A:cholesterol acyltransferase using [1-14C]oleolyl-CoA
Rattus norvegicus = organism: Rattus norvegicus; assay: Percent change in total cholesterol in cholic acid (0.5%)-cholesterol (1.5%)-peanut oil (5.5%)-fed rats; type: functional
Outline: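 Acute screen: rats given a single gavage dose, 50 mg/kg standard unless noted, suspended in carboxymethylcellulose plus Tween-20 in water, then a single high-fat, high-cholesterol meal (0.5% cholic acid, 1.5% cholesterol, 5.5% peanut oil). Overnight rise in plasma total cholesterol measured as % change versus control. Stomachs checked for food. ANOVA with Fisher's multiple range test, p<0.05.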

Compound | IC50 [1] [nM] | Change (Rattus norvegicus) [%]
COc1ccc(CNC(CNC(=O)Nc2c(C(C)C)cccc2C(C)C)Cc2ccccc2)cc1 (single isomer, unassigned; (-)) | 270 | -30
CC(C)c1cccc(C(C)C)c1NC(=O)NCC(NCc1ccncc1)c1ccccc1 (single isomer, unassigned; (+)) | 1200 | -19
CC(C)c1cccc(C(C)C)c1NC(=O)NCC(NC(=O)c1ccco1)c1ccccc1 (configuration not stated) | 440 | -37
CCCCCCCCCCCCCCCCCC(=O)NC(CNC(=O)Nc1c(C(C)C)cccc1C(C)C)c1ccccc1 (configuration not stated) | 1700 | 8
CC(C)c1cccc(C(C)C)c1NC(=O)OCC(NC(=O)OC(C)(C)C)c1ccccc1 (configuration not stated) | 2500 | –
CC(C)c1cccc(C(C)C)c1NC(=O)NCC(NC(=O)c1ccc(C(F)(F)F)cc1)c1ccccc1 (configuration not stated) | 510 | -9
COc1ccc(C(=O)NC(C)(C)CNC(=O)Nc2c(C(C)C)cccc2C(C)C)cc1 | – | -9
CC(C)c1cccc(C(C)C)c1NC(=O)NCC(CN(C)Cc1ccccc1)c1ccccc1 (configuration not stated) | > 10000 | –
CC(C)c1cccc(C(C)C)c1NC(=O)NCC(NC(=O)c1cccc2ccccc12)c1ccccc1 (configuration not stated) | 970 | -14
CC(C)c1cccc(C(C)C)c1NC(=O)NCC(NC(=O)CCCCCBr)c1ccccc1 (configuration not stated) | 380 | -36
CC(C)c1cccc(C(C)C)c1NC(=O)NCC(CN(Cc1ccccc1)Cc1ccccc1)c1ccccc1 (configuration not stated) | 7600 | –
CCCCCCCCCC(=O)NC(CNC(=O)Oc1c(C(C)C)cccc1C(C)C)c1ccccc1 (racemic) | 760 | 25
CC(C)c1cccc(C(C)C)c1NC(=O)NCC(NC(=O)CCCCCN(CCO)CCO)c1ccccc1 (configuration not stated) | 2800 | -4
CC(C)c1cccc(C(C)C)c1OC(=O)NCC(NC(=O)OC(C)(C)C)c1ccccc1 (single isomer, unassigned; (-)) | 430 | 20
COc1ccc(C(=O)NC2(CNC(=O)Nc3c(C(C)C)cccc3C(C)C)CCCC2)cc1 | 500 | -6
Cc1ccc(C(=O)NC(CNC(=O)Nc2c(C(C)C)cccc2C(C)C)c2ccccc2)cc1 (configuration not stated) | 350 | -1
CC(C)c1cccc(C(C)C)c1NC(=O)NC(CNC(=O)c1ccccc1)c1ccccc1 (configuration not stated) | 3600 | –
COc1ccc(C(=O)NC(CNC(=O)Nc2c(C(C)C)cccc2C(C)C)C2CCCCC2)cc1 (racemic) | 250 | -15
CC(C)c1cccc(C(C)C)c1NC(=O)NCC(NCc1cccnc1)c1ccccc1 (configuration not stated) | 370 | -26
COc1ccc(C(=O)NC(C)(CNC(=O)Nc2c(C(C)C)cccc2C(C)C)c2ccccn2)cc1 (racemic) | 610 | -23
CC(C)c1cccc(C(C)C)c1NC(=O)NCC(NC(=O)c1cnccn1)c1ccccc1 (configuration not stated) | 440 | -19
CCCCCCCCCCC(C)(C)C(=O)Nc1c(OC)cc(OC)cc1OC [CL-976] | – | -44
CCCCCCC(=O)NC(COC(=O)Nc1c(C(C)C)cccc1C(C)C)c1ccccc1 (stereo in doubt; 34a(-)) | 570 | -2
CCCCCCCCCC(=O)NC(CNC(=O)Nc1c(C(C)C)cccc1C(C)C)c1ccccc1 (configuration not stated) | 590 | -29
CC(C)c1cccc(C(C)C)c1NC(=O)NCC(NCc1ccc(O)c(CN(C)C)c1)c1ccccc1 (single isomer, unassigned; (-)) | 490 | -46
CC(C)c1cccc(C(C)C)c1NC(=O)NCC(Cc1ccccc1)NCc1ccccc1O (configuration not stated) | 410 | -37
CCCCCCCCCCCC(=O)NC(CNC(=O)Oc1c(C(C)C)cccc1C(C)C)c1ccccc1 (single isomer, unassigned; (-)) | 51 | 25
CC(C)c1cccc(C(C)C)c1NC(=O)OCC(NCc1ccc(N(C)C)cc1)c1ccccc1.Cl (configuration not stated) | – | -23
CCCCCCC(=O)NC(COC(=O)Nc1c(C(C)C)cccc1C(C)C)c1ccccc1 (single isomer, unassigned; (+)) | 5100 | –

Continued, in another order:

IC50 [1] [nM] | Compound | Change (Rattus norvegicus) [%]
160 | CC(C)c1cccc(C(C)C)c1NC(=O)NCC(CNCc1ccccc1)c1ccccc1 (configuration not stated) | -46
49 | CCCCCCNC(CNC(=O)Nc1c(C(C)C)cccc1C(C)C)c1ccccc1 (racemic) | -41
33 | CC(C)c1cccc(C(C)C)c1NC(=O)NCC(NCc1ccccc1)c1ccccc1 (single isomer, unassigned; (-)) | -29
77 | CCCCCCCCCCCC(=O)NC(CNC(=O)Nc1c(C(C)C)cccc1C(C)C)c1ccccc1 (configuration not stated) | -16
64 | CC(C)c1cccc(C(C)C)c1NC(=O)NCC(NCC1CC1)c1ccccc1 (single isomer, unassigned; (-)) | -51
83 | CCCCCCCCCCNC(CNC(=O)Nc1c(C(C)C)cccc1C(C)C)c1ccccc1 (racemic) | -38
45 | CC(C)c1cccc(C(C)C)c1NC(=O)NCC(NCc1cccc([N+](=O)[O-])c1)c1ccccc1 (single isomer, unassigned; (-)) | -32
53 | CC(C)c1cccc(C(C)C)c1NC(=O)NCC(NCc1ccccc1)c1ccccc1 (stereo in doubt; 9k(+)) | -41
150 | CC(C)c1cccc(C(C)C)c1NC(=O)NCC(NC(=O)c1ccc2ccccc2n1)c1ccccc1 (configuration not stated) | -31
110 | CCCCCCCNC(CNC(=O)Nc1c(C(C)C)cccc1C(C)C)c1ccccc1 (racemic) | -25
70 | COc1ccc(CNC(CNC(=O)Nc2c(C(C)C)cccc2C(C)C)c2ccccc2)cc1 (stereo in doubt; 9m(+)) | -36
48 | COc1ccc(CNC(CNC(=O)Nc2c(C(C)C)cccc2C(C)C)c2ccccc2)cc1 (racemic) | -54
200 | CCCCCCCCCCCC(=O)NC(COC(=O)Nc1c(C(C)C)cccc1C(C)C)c1ccccc1 (configuration not stated) | -16
60 | CC(C)c1cccc(C(C)C)c1NC(=O)NCC(NCc1ccc(N(C)C)cc1)c1ccccc1 (stereo in doubt; 9n(+)) | -56
39 | COc1ccc(CNC(CNC(=O)Nc2c(C(C)C)cccc2C(C)C)c2ccccc2)cc1 (single isomer, unassigned; (-)) | -45
48 | CC(C)c1cccc(C(C)C)c1NC(=O)NCC(NCc1ccoc1)c1ccccc1 (configuration not stated) | -38
80 | COc1ccc(CNC(CNC(=O)Nc2c(C(C)C)cccc2C(C)C)C(C)C)cc1 (single isomer, unassigned; (-)) | -41
52 | Cc1ccc(CNC(CNC(=O)Nc2c(C(C)C)cccc2C(C)C)c2ccccc2)cc1 (racemic) | -45
90 | CCCC(CCC)(CNC(=O)Nc1c(C(C)C)cccc1C(C)C)NC(=O)c1ccc(OC)cc1 | -25
45 | CC(C)c1cccc(C(C)C)c1NC(=O)NCC(NCc1ccccc1C(F)(F)F)c1ccccc1 (single isomer, unassigned; (-)) | -42
140 | CC(C)c1cccc(C(C)C)c1NC(=O)NCC(NCc1ccccn1)c1ccccc1 (configuration not stated) | -15
